Test: Phase I dose-escalation study: safety, adverse events
Format: in vivo, human
Method in brief: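 Oral test compound was given once daily in 28-day cycles after a 7-day single-dose run-in, in Japanese and Hong Kong/Taiwan groups escalated separately. Toxicity was graded by CTCAE v3.0 using laboratory tests, physical examination, vital signs, weight and periodic ECG. DLTs were grade 3–4 events over the run-in plus cycle 1. MTD was set by an adaptive Bayesian logistic regression model with overdose control.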

[1] = group 1, 600 mg q.d. (n = 9), Grade 3
[2] = group 1, 600 mg q.d. (n = 9), Grade 4
[3] = group 1, All patients (n = 21), All grades
[4] = group 1, All patients (n = 21), Grade 3
[5] = group 1, All patients (n = 21), Grade 4
[6] = group 2, 400 mg q.d. (n = 12), All grades

Question: With `Cc1c(C(=O)Nc2ccc(N3C[C@@H](C)O[C@@H](C)C3)nc2)cccc1-c1ccc(OC(F)(F)F)cc1` [Sonidegib] as the compound, how does the “Lymphopenia (drug-related adverse event)” value [1] read?
Answer: The value was 1 (11) n (%).

Question: And the “Muscle spasms (drug-related adverse event)” value (“Muscle spasms” below) [1]?
Answer: The value was 0 (0) n (%).

Question: And the “Muscle weakness (drug-related adverse event)” value (shortened to “Muscle weakness”) [1]?
Answer: Its value is 1 (11) n (%).

Question: What about the “Myalgia (drug-related adverse event)” value [1] of the same compound?
Answer: Its value is 0 (0) n (%).

Question: And the “Myoglobin blood increased (drug-related adverse event)” value (shortened to “Myoglobin blood increased”) [1]?
Answer: Its value is 1 (11) n (%).

Question: What about the “Nausea (drug-related adverse event)” value [1] of the same compound?
Answer: Its value is 0 (0) n (%).

Question: And the “Rhabdomyolysis (drug-related adverse event)” value (“Rhabdomyolysis” for short) [1]?
Answer: Its value is 1 (11) n (%).

Question: And the “Alopecia (drug-related adverse event)” value [2]?
Answer: The value was 0 (0) n (%).

Question: What about the “Blood creatine kinase increased (drug-related adverse event)” value (“Blood creatine kinase increased” for short) [2] of the same compound?
Answer: The value was 2 (22) n (%).

Question: What about the “Decreased level of consciousness (drug-related adverse event)” value (from here on “Decreased level of consciousness”) [2] of the same compound?
Answer: Its value is 1 (11) n (%).

Question: And the “Dysgeusia (drug-related adverse event)” value [2]?
Answer: The value was 0 (0) n (%).

Question: And the “Fatigue (drug-related adverse event)” value [2]?
Answer: Its value is 0 (0) n (%).

Question: What about the “Hepatic function abnormal (drug-related adverse event)” value (“Hepatic function abnormal” for short) [2] of the same compound?
Answer: The value was 1 (11) n (%).

Question: What about the “Hyperglycemia (drug-related adverse event)” value (from here on “Hyperglycemia”) [2] of the same compound?
Answer: The value was 0 (0) n (%).

Question: What about the “Lymphopenia (drug-related adverse event)” value [2] of the same compound?
Answer: Its value is 0 (0) n (%).

Question: And the “Muscle spasms” value [2]?
Answer: The value was 0 (0) n (%).

Question: And the “Muscle weakness” value [2]?
Answer: Its value is 0 (0) n (%).

Question: And the “Myalgia (drug-related adverse event)” value [2]?
Answer: The value was 0 (0) n (%).

Question: And the “Myoglobin blood increased” value [2]?
Answer: Its value is 0 (0) n (%).

Question: What about the “Nausea (drug-related adverse event)” value [2] of the same compound?
Answer: Its value is 0 (0) n (%).

Question: What about the “Rhabdomyolysis” value [2] of the same compound?
Answer: Its value is 0 (0) n (%).

Question: And the “Alopecia (drug-related adverse event)” value [3]?
Answer: The value was 4 (19) n (%).

Question: And the “Blood creatine kinase increased” value [3]?
Answer: Its value is 7 (33) n (%).

Question: What about the “Decreased level of consciousness” value [3] of the same compound?
Answer: Its value is 1 (5) n (%).

Question: And the “Dysgeusia (drug-related adverse event)” value [3]?
Answer: Its value is 3 (14) n (%).

Question: What about the “Fatigue (drug-related adverse event)” value [3] of the same compound?
Answer: Its value is 4 (19) n (%).

Question: What about the “Hepatic function abnormal” value [3] of the same compound?
Answer: Its value is 5 (24) n (%).

Question: What about the “Hyperglycemia” value [3] of the same compound?
Answer: Its value is 1 (5) n (%).

Question: What about the “Lymphopenia (drug-related adverse event)” value [3] of the same compound?
Answer: Its value is 1 (5) n (%).

Question: And the “Muscle spasms” value [3]?
Answer: Its value is 2 (10) n (%).

Question: What about the “Muscle weakness” value [3] of the same compound?
Answer: Its value is 1 (5) n (%).

Question: And the “Myoglobin blood increased” value [3]?
Answer: The value was 1 (5) n (%).

Question: What about the “Nausea (drug-related adverse event)” value [3] of the same compound?
Answer: Its value is 3 (14) n (%).

Question: And the “Rhabdomyolysis” value [3]?
Answer: Its value is 2 (10) n (%).

Question: And the “Alopecia (drug-related adverse event)” value [4]?
Answer: Its value is 0 (0) n (%).

Question: And the “Blood creatine kinase increased” value [4]?
Answer: The value was 3 (14) n (%).

Question: And the “Decreased level of consciousness” value [4]?
Answer: Its value is 0 (0) n (%).

Question: And the “Dysgeusia (drug-related adverse event)” value [4]?
Answer: Its value is 0 (0) n (%).

Question: And the “Fatigue (drug-related adverse event)” value [4]?
Answer: Its value is 0 (0) n (%).

Question: And the “Hepatic function abnormal” value [4]?
Answer: Its value is 2 (10) n (%).

Question: What about the “Hyperglycemia” value [4] of the same compound?
Answer: Its value is 1 (5) n (%).

Question: And the “Lymphopenia (drug-related adverse event)” value [4]?
Answer: The value was 1 (5) n (%).

Question: What about the “Muscle spasms” value [4] of the same compound?
Answer: Its value is 0 (0) n (%).

Question: What about the “Muscle weakness” value [4] of the same compound?
Answer: Its value is 1 (5) n (%).

Question: And the “Myalgia (drug-related adverse event)” value [4]?
Answer: The value was 0 (0) n (%).

Question: What about the “Myoglobin blood increased” value [4] of the same compound?
Answer: Its value is 1 (5) n (%).

Question: What about the “Nausea (drug-related adverse event)” value [4] of the same compound?
Answer: The value was 0 (0) n (%).

Question: What about the “Rhabdomyolysis” value [4] of the same compound?
Answer: The value was 1 (5) n (%).

Question: What about the “Alopecia (drug-related adverse event)” value [5] of the same compound?
Answer: Its value is 0 (0) n (%).

Question: And the “Blood creatine kinase increased” value [5]?
Answer: The value was 2 (10) n (%).

Question: What about the “Decreased level of consciousness” value [5] of the same compound?
Answer: The value was 1 (5) n (%).

Question: And the “Dysgeusia (drug-related adverse event)” value [5]?
Answer: Its value is 0 (0) n (%).

Question: What about the “Fatigue (drug-related adverse event)” value [5] of the same compound?
Answer: Its value is 0 (0) n (%).

Question: And the “Hepatic function abnormal” value [5]?
Answer: Its value is 1 (5) n (%).

Question: What about the “Hyperglycemia” value [5] of the same compound?
Answer: Its value is 0 (0) n (%).

Question: What about the “Lymphopenia (drug-related adverse event)” value [5] of the same compound?
Answer: The value was 0 (0) n (%).

Question: What about the “Muscle spasms” value [5] of the same compound?
Answer: Its value is 0 (0) n (%).

Question: What about the “Muscle weakness” value [5] of the same compound?
Answer: Its value is 0 (0) n (%).

Question: And the “Myalgia (drug-related adverse event)” value [5]?
Answer: The value was 0 (0) n (%).

Question: And the “Myoglobin blood increased” value [5]?
Answer: The value was 0 (0) n (%).

Question: And the “Nausea (drug-related adverse event)” value [5]?
Answer: Its value is 0 (0) n (%).

Question: And the “Rhabdomyolysis” value [5]?
Answer: Its value is 1 (5) n (%).

Question: And the “Drug-related AE: abnormal hepatic function” value (group 1, all doses)?
Answer: The value was 24%.

Question: What about the “Drug-related AE: fatigue” value (group 1, all doses) of the same compound?
Answer: The value was 19%.

Question: What about the “Drug-related AE: increase in CK levels” value (group 1, all doses) of the same compound?
Answer: Its value is 33%.

Question: What about the “Drug-related AE: myalgia” value (group 1, all doses) of the same compound?
Answer: Its value is 29%.

Question: What about the “Patients with at least one AE suspected to be related to sonidegib” value (group 1, n = 18) of the same compound?
Answer: Its value is 86%.

Question: What about the “Recommended dose (RD)” value (group 2 (Chinese/Taiwanese)) of the same compound?
Answer: Its value is 400 mg q.d.

Question: What about the “Grade 3 /4 Creatine kinase elevation during all study period” value (group 2 (Chinese/Taiwanese), 400 mg qd, N = 12) of the same compound?
Answer: Its value is 2 (17) n (%).

Question: And the “Grade 3 /4 Creatine kinase elevation during all study period” value (group 2 (Chinese/Taiwanese), 600 mg qd, N = 8)?
Answer: Its value is 1 (13) n (%).

Question: What about the “Grade 3 /4 Creatine kinase elevation during all study period” value (group 2 (Chinese/Taiwanese), 800 mg qd, N = 4) of the same compound?
Answer: The value was 2 (50) n (%).

Question: And the “Grade 3 /4 Creatine kinase elevation during all study period” value (group 2 (Chinese/Taiwanese), All patients, N = 24)?
Answer: Its value is 5 (21) n (%).

Question: And the “Blood creatine kinase increased” value [6]?
Answer: The value was 6 (50) n (%).

Question: And the “Decreased appetite (drug-related adverse event)” value [6]?
Answer: The value was 0 (0) n (%).

Question: And the “Diarrhea (drug-related adverse event)” value [6]?
Answer: The value was 0 (0) n (%).

Question: What about the “Dizziness (drug-related adverse event)” value [6] of the same compound?
Answer: The value was 0 (0) n (%).

Reference: article PMC5084670 (Cancer Science, 2016)
